ChEMBL document CHEMBL4425122, “Discovery of 1-(1H-Pyrazolo[4,3-c]pyridin-6-yl)urea Inhibitors of Extracellular Signal-Regulated Kinase (ERK) for the Treatment of Cancers” (J Med Chem, 2016)

Assays:
[1] = molecular target: Mitogen-activated protein kinase 1 (Homo sapiens, UniProt P28482); experiment: Inhibition of human ERK2 preincubated for 15 mins followed by addition of IMAP peptide substrate and ATP measured after 60 mins by IMAP-FP assay
Summary of the method: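 Final: 0.5 nM hERK2, 900 nM unlabeled + 80 nM labeled peptide, 30 µM ATP; 60 min, quenched with IMAP beads in binding buffer with 24 mM NaCl, read by fluorescence polarization after 60 min.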

[2] = molecular target: Mitogen-activated protein kinase 1 (Mus musculus, UniProt P63085); experiment: Inhibition of mouse ERK2 preincubated for 15 mins followed by addition of IMAP peptide substrate and ATP measured after 60 mins by IMAP-FP assay
Mitogen-activated protein kinase 1 (Mus musculus, UniProt P63085), sequence (P63085 whole entry): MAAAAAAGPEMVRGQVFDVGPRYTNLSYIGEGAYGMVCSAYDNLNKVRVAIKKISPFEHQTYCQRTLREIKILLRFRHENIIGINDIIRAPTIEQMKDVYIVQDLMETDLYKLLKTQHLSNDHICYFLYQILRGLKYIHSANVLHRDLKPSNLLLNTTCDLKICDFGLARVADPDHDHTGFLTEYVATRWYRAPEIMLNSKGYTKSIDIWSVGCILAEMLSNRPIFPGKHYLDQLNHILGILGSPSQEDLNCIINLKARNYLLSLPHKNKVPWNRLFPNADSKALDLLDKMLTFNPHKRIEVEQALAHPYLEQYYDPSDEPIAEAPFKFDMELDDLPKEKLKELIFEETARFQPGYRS

[3] = molecular target: Cytochrome P450 3A4 (Homo sapiens, UniProt P08684); experiment: Inhibition of CYP3A4 (unknown origin); format: ADME
Cytochrome P450 3A4, sequence (P08684 whole entry): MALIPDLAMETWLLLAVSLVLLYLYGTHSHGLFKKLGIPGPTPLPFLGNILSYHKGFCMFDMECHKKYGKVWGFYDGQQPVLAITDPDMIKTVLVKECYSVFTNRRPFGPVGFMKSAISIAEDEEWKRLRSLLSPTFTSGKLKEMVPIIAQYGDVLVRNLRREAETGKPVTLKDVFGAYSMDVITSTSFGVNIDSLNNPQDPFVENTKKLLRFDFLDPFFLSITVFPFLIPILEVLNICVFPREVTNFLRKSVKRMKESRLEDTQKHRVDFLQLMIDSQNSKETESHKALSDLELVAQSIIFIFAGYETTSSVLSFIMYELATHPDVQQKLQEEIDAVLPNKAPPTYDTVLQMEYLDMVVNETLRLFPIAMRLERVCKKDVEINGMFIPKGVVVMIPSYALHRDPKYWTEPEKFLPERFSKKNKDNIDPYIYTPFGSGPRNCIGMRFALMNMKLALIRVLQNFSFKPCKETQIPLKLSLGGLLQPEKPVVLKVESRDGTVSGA

[4] = molecular target: Voltage-gated inwardly rectifying potassium channel KCNH2 (Homo sapiens, UniProt Q12809); experiment: Inhibition of human ERG
Voltage-gated inwardly rectifying potassium channel KCNH2, sequence (Q12809 whole entry): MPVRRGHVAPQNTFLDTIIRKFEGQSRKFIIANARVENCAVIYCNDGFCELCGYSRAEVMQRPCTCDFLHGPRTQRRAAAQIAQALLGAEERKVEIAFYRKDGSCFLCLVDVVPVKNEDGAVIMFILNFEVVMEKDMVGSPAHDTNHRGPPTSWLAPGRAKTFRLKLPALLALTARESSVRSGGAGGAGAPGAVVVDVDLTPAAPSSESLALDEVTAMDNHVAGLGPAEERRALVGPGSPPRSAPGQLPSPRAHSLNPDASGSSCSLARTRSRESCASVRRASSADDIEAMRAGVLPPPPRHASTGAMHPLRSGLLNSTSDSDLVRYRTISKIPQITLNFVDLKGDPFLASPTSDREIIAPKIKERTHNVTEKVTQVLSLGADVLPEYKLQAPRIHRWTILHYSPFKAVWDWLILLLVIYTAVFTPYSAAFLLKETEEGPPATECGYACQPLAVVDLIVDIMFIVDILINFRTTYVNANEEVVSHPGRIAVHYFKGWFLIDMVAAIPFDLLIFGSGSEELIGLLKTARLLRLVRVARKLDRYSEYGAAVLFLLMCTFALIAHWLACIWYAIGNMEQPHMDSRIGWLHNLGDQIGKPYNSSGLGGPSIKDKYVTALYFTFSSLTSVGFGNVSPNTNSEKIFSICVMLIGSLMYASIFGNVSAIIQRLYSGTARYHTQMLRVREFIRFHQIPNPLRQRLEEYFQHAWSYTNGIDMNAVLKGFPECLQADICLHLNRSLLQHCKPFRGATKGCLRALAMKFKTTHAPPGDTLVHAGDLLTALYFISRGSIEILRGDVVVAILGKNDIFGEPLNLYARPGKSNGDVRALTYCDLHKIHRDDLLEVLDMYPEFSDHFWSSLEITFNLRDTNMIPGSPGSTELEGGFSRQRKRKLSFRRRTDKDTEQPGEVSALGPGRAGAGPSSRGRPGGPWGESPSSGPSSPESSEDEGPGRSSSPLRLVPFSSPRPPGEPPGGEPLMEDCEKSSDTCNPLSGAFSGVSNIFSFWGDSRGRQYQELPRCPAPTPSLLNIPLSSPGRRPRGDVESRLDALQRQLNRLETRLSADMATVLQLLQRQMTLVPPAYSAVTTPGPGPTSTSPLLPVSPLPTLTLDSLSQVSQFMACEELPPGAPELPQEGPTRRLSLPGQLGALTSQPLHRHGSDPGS

[5] = Inhibition of ERK in human A375SM cells harboring BRAF V600E mutant assessed as inhibition of RSK phosphorylation measured after 4 hrs by mesoscale electrochemiluminescent sandwich assay; format: cell-based; conditions: A375-SM
Summary of the method: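 A375SM (BRAF V600E melanoma) cells, 10,000 per well, treated 4 h; lysed 20 min at 4 °C in Tris/NaCl/EGTA/EDTA/Triton/NaF buffer with protease and phosphatase inhibitors. Lysate captured with biotin anti-RSK1 on streptavidin MSD plate, detected with SULFO-TAG anti-pRSK (pThr359/Ser363) overnight at 4 °C; electrochemiluminescence read. IC50 from 11-point titration.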

Mitogen-activated protein kinase 1 (Homo sapiens, UniProt P28482), sequence (P28482 whole entry): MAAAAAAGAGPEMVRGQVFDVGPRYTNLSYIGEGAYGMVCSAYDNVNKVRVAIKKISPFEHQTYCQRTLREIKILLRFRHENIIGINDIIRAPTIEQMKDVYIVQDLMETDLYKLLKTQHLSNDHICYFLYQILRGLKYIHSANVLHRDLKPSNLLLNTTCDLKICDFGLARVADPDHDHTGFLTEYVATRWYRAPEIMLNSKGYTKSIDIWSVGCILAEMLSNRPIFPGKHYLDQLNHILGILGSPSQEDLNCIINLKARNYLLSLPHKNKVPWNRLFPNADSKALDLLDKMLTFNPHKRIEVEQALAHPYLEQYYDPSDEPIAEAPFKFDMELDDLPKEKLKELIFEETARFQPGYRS

Row | SMILES | IC50 [1] [nM] | IC50 [2] [nM] | IC50 [3] [nM] | IC50 [4] [nM] | IC50 [5] [nM]
1 | Cc1cc(-c2n[nH]c3cc(Nc4nccs4)ncc23)ccn1 | 56 |  |  |  | 
2 | Cc1cc(-c2n[nH]c3cc(Nc4ncc(-c5ccccc5)s4)ncc23)ccn1 | > 3000 |  |  |  | 
3 | Cc1cc(-c2n[nH]c3cc(NC(=O)OCc4ccccc4)ccc23)ccn1 |  | > 3000 |  |  | 
4 | C[C@@H](NC(=O)Nc1cc2[nH]nc(-c3ccnc(F)c3)c2cn1)c1ccccc1 | 0.3 |  | 29000 | > 20000 | 97
5 | Cc1cc(-c2n[nH]c3cc(NC(=O)Nc4ccccc4)ncc23)ccn1 |  |  |  |  | > 10000
6 | Cc1cc(-c2n[nH]c3cc(NC(=O)N[C@H](C)c4ccccc4)ncc23)cc(C)n1 | 0.3 |  | 780 | > 20000 | 130
7 | C[C@@H](NC(=O)Nc1cc2[nH]nc(-c3cnn(C)c3)c2cn1)c1ccccc1 | 0.3 |  | 380 | > 20000 | 110
8 | C[C@@H](NC(=O)Nc1cc2[nH]nc(C3CCCC3)c2cn1)c1ccccc1 | 4 |  |  |  | 810
9 | C[C@@H](NC(=O)Nc1cc2[nH]nc(C3CC3)c2cn1)c1ccccc1 |  |  |  |  | 550
10 | CCCc1n[nH]c2cc(NC(=O)N[C@H](C)c3ccccc3)ncc12 | 2 |  |  |  | 350
11 | Cc1cc(-c2n[nH]c3cc(NC(=O)NC4CCc5ccccc54)ncc23)ccn1 (stereo not drawn) | 5 |  |  |  | 750
